ChEMBL document CHEMBL4028906, “Allosteric Inhibitors of SHP2 with Therapeutic Potential for Cancer Treatment” (J Med Chem, 2017)
Active and inactive are the calls of the source. No cut-off for these calls is given here.

Legend:
[1] = target: M-phase inducer phosphatase 1 (Homo sapiens, UniProt P30304); assay: Inhibition of CDC25A (unknown origin) expressed in Escherichia coli BL21(DE3) using DIFMUP as substrate preincubated for 20 mins followed by substrate addition measured after 20 mins by phosphatase assay
Sequence of M-phase inducer phosphatase 1 (P30304 whole entry): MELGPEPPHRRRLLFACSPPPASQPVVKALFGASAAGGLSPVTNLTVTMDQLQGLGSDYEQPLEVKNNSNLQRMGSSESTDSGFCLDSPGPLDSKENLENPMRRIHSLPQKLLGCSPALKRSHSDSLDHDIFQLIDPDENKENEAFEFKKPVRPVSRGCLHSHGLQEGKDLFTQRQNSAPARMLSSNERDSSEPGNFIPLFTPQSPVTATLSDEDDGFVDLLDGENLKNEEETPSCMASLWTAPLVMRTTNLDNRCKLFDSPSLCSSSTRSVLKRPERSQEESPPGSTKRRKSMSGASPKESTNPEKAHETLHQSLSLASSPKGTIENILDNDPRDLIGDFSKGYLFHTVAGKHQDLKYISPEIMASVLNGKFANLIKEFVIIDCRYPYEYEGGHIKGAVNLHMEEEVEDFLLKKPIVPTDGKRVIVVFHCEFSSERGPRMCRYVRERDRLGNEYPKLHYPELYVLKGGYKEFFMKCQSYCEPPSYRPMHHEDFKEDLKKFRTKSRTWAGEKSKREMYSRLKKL
Procedure, shortened: (§1)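 Phosphatases purified from E. coli and run as for SHP2 E76A: 20 min room-temperature preincubation with compound in 0.1 M sodium acetate pH 5.0, then DIFMUP at each enzyme's Km, 20 min, fluorescence 358/455 nm. Eight 3-fold dilutions in duplicate; IC50 from at least three independent experiments.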

[2] = tested on: NCI-H661; assay: Antiproliferative activity against human NCI-H661 cells at 3 to 6 uM after 2 days by CellTiter-Glo assay; format: functional, cell-based
Procedure, shortened: (§2)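 3000 cells/well in 96-well plates, grown overnight, then inhibitor at indicated concentrations for 2 days (48 h). Viability by CellTiter-Glo; mean±s.d., n=3.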

[3] = tested on: MDA-MB-468; assay: Antiproliferative activity against human MDA-MB-468 cells at 3 to 6 uM after 2 days by CellTiter-Glo assay; format: functional, cell-based; procedure, shortened: as §2
[4] = target: T1, Tyrosine-protein phosphatase non-receptor type 11 (Homo sapiens) (UniProt Q06124); assay: Allosteric inhibition of SHP2 in human SF268 cells assessed as downregulation of YAP-mediated CYR61 gene expression ay 10 to 20 uM after 2 hrs by qRT-PCR analysis; format: cell-based
T1 sequence (whole entry): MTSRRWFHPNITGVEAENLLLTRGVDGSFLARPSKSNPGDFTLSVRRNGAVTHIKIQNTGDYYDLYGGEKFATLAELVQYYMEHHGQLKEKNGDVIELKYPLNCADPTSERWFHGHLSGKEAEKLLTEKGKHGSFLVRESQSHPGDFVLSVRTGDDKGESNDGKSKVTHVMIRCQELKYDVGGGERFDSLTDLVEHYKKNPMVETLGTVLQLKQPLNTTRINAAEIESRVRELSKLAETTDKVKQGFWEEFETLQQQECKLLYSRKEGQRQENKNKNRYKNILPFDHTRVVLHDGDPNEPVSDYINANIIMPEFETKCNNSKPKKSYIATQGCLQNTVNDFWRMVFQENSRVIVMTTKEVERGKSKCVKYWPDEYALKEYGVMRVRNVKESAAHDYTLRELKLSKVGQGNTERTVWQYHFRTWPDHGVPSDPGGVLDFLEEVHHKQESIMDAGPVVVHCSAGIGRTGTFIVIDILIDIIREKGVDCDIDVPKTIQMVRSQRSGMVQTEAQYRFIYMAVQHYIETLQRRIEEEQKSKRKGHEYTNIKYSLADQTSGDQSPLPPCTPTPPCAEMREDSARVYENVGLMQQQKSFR
Procedure, shortened: (§3)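 SF268 cells exposed to DMSO, 10 μM or 20 μM inhibitor for 2 h. RNA extracted, reverse-transcribed, and CTGF, CYR61, ANKRD1 and YAP mRNA quantified by qPCR; mean±s.d., n=3.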

[5] = target: T1, Tyrosine-protein phosphatase non-receptor type 11 (Homo sapiens); assay: Allosteric inhibition of SHP2 in human NCI-H661 cells assessed as downregulation of phosphorylated ERK1/2 levels at 2.5 to 20 uM after 2 hrs by Western blot analysis; format: cell-based
Procedure, shortened: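 NCI-H661 cells in 6-well plates exposed to inhibitor 2 h at 37 °C. RIPA lysates separated by SDS-PAGE, transferred to PVDF, milk-blocked, probed overnight at 4 °C for pERK1/2, ERK1/2, pAKT and AKT. Repeated at least three times.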

[6] = target: T1, Tyrosine-protein phosphatase non-receptor type 11 (Homo sapiens); assay: Allosteric inhibition of SHP2 PTP domain (unknown origin) expressed in Escherichia coli BL21(DE3) using DIFMUP as substrate preincubated for 20 mins followed by substrate addition measured after 20 mins by phosphatase assay
Procedure, shortened: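 His-tagged SHP2 constructs expressed in E. coli BL21(DE3) (0.5 mM IPTG, 5 h, 30 °C) and Ni-column purified. 1.5 nM enzyme preincubated 20 min at room temperature with compound in 0.1 M sodium acetate pH 5.0. DIFMUP then added, 20 min further, fluorescence at 358/455 nm. Eight 3-fold dilutions, duplicate wells, IC50 from at least three independent experiments.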

[7] = target: T1, Tyrosine-protein phosphatase non-receptor type 11 (Homo sapiens); assay: Allosteric inhibition of SHP2 in human SF268 cells assessed as downregulation of YAP-mediated CTGF gene expression ay 10 to 20 uM after 2 hrs by qRT-PCR analysis; format: cell-based; procedure, shortened: as §3
[8] = target: T1, Tyrosine-protein phosphatase non-receptor type 11 (Homo sapiens); assay: Allosteric inhibition of SHP2 in human NCI-H1975 cells harboring EGFR T790M mutant assessed as downregulation of ERK1/2 phosphorylation at 10 uM after 2 hrs by DAPI-based fluorescence microscopic analysis; format: cell-based
Procedure, shortened: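 NCI-H1975 cells grown overnight on coverslips, then 10 μM inhibitor for 2 h. Fixed in 4% PFA, permeabilized with 0.4% Triton X-100, BSA-blocked. Phospho-ERK1/2 antibody applied overnight at 4 °C, fluorescent secondary 1 h at room temperature, DAPI mount, fluorescence microscopy. Repeated at least three times.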

[9] = AUC in nu/nu nude mouse at 10 mg/kg, po measured up to 24 hrs postdose by LC/MS/MS analysis; format: ADME, organism-based; set-up: dose 10 mg/kg, time < 24 hr, route oral; conditions: in vivo
Procedure, shortened: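 Female nu/nu nude mice dosed IV via tail vein at 5 mg/kg or orally at 10 mg/kg. Blood sampled at 0.083, 0.25, 0.5, 1, 2, 4, 8 and 24 h post-dose (orbital sinus, terminal cardiac puncture; EDTA-2K). Plasma separated at 4 °C, precipitated with acetonitrile containing internal standard, quantified by LC/MS/MS.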

[10] = species on record: Homo sapiens; assay: Selectivity ratio of IC50 for LMW-PTP (unknown origin) expressed in Escherichia coli BL21(DE3) to IC50 for SHP2 E76A mutant (unknown origin) expressed in Escherichia coli BL21(DE3)
Procedure, shortened: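 Ratio of IC50 values from one DIFMUP fluorescence assay (Ex/Em 358/455), room temperature, 0.1 M sodium acetate pH 5.0. His-tagged SHP2 E76A (1.5 nM) or counter-phosphatase purified from E. coli, preincubated 20 min with compound (eight 3-fold dilutions), then DIFMUP added for 20 min. DIFMUP was at Km for each counter-phosphatase. Duplicates; IC50 from at least three independent experiments.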

[11] = target: T1, Tyrosine-protein phosphatase non-receptor type 11 (Homo sapiens); assay: Inhibition of SHP2 in human SF268 cells assessed as downregulation of YAP-mediated ANKRD1 gene expression ay 10 to 20 uM after 2 hrs by qRT-PCR analysis; format: cell-based; procedure, shortened: as §3
[12] = target: Tyrosine-protein phosphatase non-receptor type 1 (Homo sapiens, UniProt P18031); assay: Inhibition of PTP1B (unknown origin) expressed in Escherichia coli BL21(DE3) using DIFMUP as substrate preincubated for 20 mins followed by substrate addition measured after 20 mins by phosphatase assay; procedure, shortened: as §1
Sequence of Tyrosine-protein phosphatase non-receptor type 1 (P18031 whole entry): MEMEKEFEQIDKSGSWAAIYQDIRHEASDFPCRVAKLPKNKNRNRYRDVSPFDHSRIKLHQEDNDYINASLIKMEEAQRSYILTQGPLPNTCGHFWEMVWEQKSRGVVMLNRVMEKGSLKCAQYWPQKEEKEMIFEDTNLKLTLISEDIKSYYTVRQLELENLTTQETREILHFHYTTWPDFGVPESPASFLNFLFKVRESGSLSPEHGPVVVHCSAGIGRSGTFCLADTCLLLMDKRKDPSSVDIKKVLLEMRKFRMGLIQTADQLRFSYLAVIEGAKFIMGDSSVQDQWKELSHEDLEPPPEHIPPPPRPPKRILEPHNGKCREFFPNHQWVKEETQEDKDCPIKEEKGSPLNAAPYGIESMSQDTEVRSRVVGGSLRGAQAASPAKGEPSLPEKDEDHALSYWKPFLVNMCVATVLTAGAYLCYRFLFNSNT

[13] = tested on: MV4-11; assay: Antiproliferative activity against human MV4-11 cells at 3 to 6 uM after 2 days by CellTiter-Glo assay; format: functional, cell-based; procedure, shortened: as §2
[14] = target: T1, Tyrosine-protein phosphatase non-receptor type 11 (Homo sapiens); assay: Allosteric inhibition of SHP2 in human A549 cells harboring KRAS mutant assessed downregulation on ERK1/2 phosphorylation at 5 and 10 uM after 2 hrs by Western blot analysis; format: cell-based
[15] = tested on: NCI-H1975; assay: Antiproliferative activity against human NCI-H1975 cells at 3 to 6 uM after 2 days by CellTiter-Glo assay; format: functional, cell-based; procedure, shortened: as §2

Which results are given for `CC1(N)CCN(c2nc(-c3ccc4cc(Br)ccc4c3)cs2)CC1`?
IC50 [1]: 27.5 µM; Activity [2]: Active; Activity [3]: Active; inhibition [4]: Active; inhibition [5]: Active; inhibition [6]: inactive; inhibition [7]: Active; inhibition [8]: Active; AUC at 24 h [9]: 9.86 µM·h; Ratio IC50 [10]: > 30; inhibition [11]: Active; IC50 [12]: 31.2 µM; Activity [13]: Active; inhibition [14]: inactive; Activity [15]: Active
